# Key:
# [1] = tested on: Western equine encephalitis virus; assay: Antiviral activity against Western equine encephalomyelitis virus infected in human BE(2)-C cells assessed as inhibition of viral RNA replication after 18 to 20 hrs by luciferase reporter gene assay; type: functional, cell-based
# [2] = Cytotoxicity against human BE(2)-C cells after 18 to 20 hrs by MTT assay; type: cell-based
# [3] = Kinetic solubility of the compound; type: physicochemical
# [4] = target: MDR1 (ABCB1, P-glycoprotein) (Homo sapiens, UniProt P08183); assay: Inhibition of human MDR1 expressed in MDCK2 cells assessed as increase of rhodamine 123 uptake at 30 uM up to 240 mins relative to control; type: ADME, cell-based, MDCK-II; details: MDCK2 cells expressing human MDR1, probe rhodamine 123
# Sequence of MDR1 (ABCB1, P-glycoprotein) (P08183 whole entry): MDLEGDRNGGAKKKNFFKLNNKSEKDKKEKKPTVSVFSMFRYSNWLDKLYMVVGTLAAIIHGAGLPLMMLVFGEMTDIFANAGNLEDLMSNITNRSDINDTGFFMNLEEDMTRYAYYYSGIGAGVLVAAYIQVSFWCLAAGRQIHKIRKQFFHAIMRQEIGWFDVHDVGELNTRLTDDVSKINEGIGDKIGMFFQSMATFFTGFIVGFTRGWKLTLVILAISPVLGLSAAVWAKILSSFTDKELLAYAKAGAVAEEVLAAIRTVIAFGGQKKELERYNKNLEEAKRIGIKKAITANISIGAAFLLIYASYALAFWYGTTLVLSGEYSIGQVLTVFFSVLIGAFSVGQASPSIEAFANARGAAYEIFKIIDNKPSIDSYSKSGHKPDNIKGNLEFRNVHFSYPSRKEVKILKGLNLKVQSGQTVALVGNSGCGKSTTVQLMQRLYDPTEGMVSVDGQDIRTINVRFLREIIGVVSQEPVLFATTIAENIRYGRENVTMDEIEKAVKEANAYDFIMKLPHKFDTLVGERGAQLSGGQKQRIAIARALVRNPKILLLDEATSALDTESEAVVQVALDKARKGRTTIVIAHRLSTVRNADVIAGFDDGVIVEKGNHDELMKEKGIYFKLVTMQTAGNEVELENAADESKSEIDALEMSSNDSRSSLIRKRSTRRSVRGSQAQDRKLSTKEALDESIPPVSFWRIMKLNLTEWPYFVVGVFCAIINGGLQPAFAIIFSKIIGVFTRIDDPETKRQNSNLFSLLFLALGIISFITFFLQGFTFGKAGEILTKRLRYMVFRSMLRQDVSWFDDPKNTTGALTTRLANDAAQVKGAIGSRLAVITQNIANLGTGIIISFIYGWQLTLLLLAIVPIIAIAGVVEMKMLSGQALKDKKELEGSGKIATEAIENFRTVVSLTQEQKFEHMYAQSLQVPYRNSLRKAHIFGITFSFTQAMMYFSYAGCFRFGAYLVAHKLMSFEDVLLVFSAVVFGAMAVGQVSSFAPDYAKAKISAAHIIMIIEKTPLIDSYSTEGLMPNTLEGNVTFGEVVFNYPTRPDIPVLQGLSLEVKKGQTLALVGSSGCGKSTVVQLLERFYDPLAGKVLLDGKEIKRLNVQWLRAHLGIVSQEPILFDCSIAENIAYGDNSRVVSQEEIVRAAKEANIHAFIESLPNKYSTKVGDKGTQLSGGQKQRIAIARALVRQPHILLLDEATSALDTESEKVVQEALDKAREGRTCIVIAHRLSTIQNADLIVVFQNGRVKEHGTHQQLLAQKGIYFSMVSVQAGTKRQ
# Method in brief: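 Confluent MDR1-MDCKII cells (human Pgp-transfected) given fresh DMEM with 10 μM rhodamine 123, plus vehicle, tariquidar (5 μM) or compound (30 μM). Uptake at 37°C from 1 to 240 min, stopped by ice-cold PBS washes. Fluorescence read at ex 525/em 560-640 nm. Result expressed as % of same-day tariquidar effect, (Cav−Cveh)*100/(Ctar−Cveh). Triplicates on ≥3 occasions.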
# [5] = Cytotoxicity against human BE(2)-C cells assessed as cell viability at 25 uM after 24 hrs by MTT assay relative to control; type: cell-based; details: read-out: Activity
# [6] = Half life in Balb-C mouse liver microsomes; type: ADME, Microsome
# Method in brief: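 Compound incubated with Balb-C mouse liver microsomes, and half-life determined for oxidative metabolism. Values are means of ≥2 independent incubations.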
# [7] = tested on: Fort Morgan virus; assay: Antiviral activity against Fort Morgan virus infected in human BE(2)-C cells assessed as reduction of viral titer at 25 uM after 24 hrs by plaque reduction assay (reference value: 47.1 +/- 10.5 x 10^6 pfu/ml); type: functional
SMILES,IC50 [1] [µM],CC50 ([2]; BE(2)-C cells) [µM],"inhibition at 4 h, 30 µM [4] [%]",CC50 ([2]; be(2)-c) [µM],also measured
O=C(NCc1ccco1)C1CCN(C(=O)c2cc3sccc3n2Cc2ccc(F)cc2)CC1,23.7,–,–,–,–
O=C(NCc1ccncc1)C1CCN(C(=O)c2cc3ccccc3n2Cc2ccc(Cl)cc2)CC1,6.8,> 100,25.9,–,Kinetic_solubility [3]: 31 µM
O=C(NCc1cccnc1)C1CCN(C(=O)c2cc3ccccc3n2Cc2ccc(Cl)cc2)CC1,11.4,–,–,–,–
O=C(NCCc1ccncc1)C1CCN(C(=O)NCCc2ccc(Cl)cc2)CC1,40.9,> 100,–,–,Kinetic_solubility [3]: 250 µM
Cn1c(C(=O)N2CCC(C(=O)NCCc3ccncc3)CC2)cc2ccccc21,> 50,> 50,–,–,–
O=C(NCCc1ccncc1)C1CCN(C(=O)c2cc3ccccc3n2Cc2ccccc2)CC1,1.6,–,11.7,45.6,"viability at 24 h, 25 µM [5]: 79.4%; t1/2 [6]: 77.9 min; Activity [7]: 6.8 ×10⁶ PFU/ml; Kinetic_solubility [3]: 31 µM"
O=C(NCCc1ccncc1)C1CCN(C(=O)c2cc3ccc(F)cc3n2Cc2ccc(Cl)cc2)CC1,0.6,–,30.8,43.1,"viability at 24 h, 25 µM [5]: 69.2%; Activity [7]: 1.6 ×10⁶ PFU/ml"
O=C(NCCc1ccncc1)C1CCN(C(=O)c2cc3cc(F)ccc3n2Cc2ccc(Cl)cc2)CC1,0.9,–,42.6,52.5,Kinetic_solubility [3]: 31 µM
O=C(NCCc1ccncc1)C1CCN(C(=O)c2cc(F)cn2Cc2ccc(Cl)cc2)CC1,0.9,–,–,8,Kinetic_solubility [3]: 125 µM
CC(C)c1ccc(CCNC(=O)C2CCN(C(=O)c3cc4ccccc4n3Cc3ccc(Cl)cc3)CC2)cc1,10.8,–,–,27.2,–
O=C(c1cc2ccccc2n1Cc1ccc(Cl)cc1)N1CCC(C(=O)N2CCC[C@H]2CO)CC1,30.6,–,–,98.9,–
CN(C)C(=O)C1CCN(C(=O)c2cc3ccccc3n2Cc2ccc(Cl)cc2)CC1,10.5,> 100,23.2,–,Kinetic_solubility [3]: 62 µM
O=C(c1cc2ccccc2n1Cc1ccc(Cl)cc1)N1CCC(C(=O)N2CCCC2)CC1,22.2,–,–,65.6,–
O=C(c1cc2ccccc2n1Cc1ccc(Cl)cc1)N1CCC(C(=O)N2CCOCC2)CC1,12.8,> 100,–,–,–
CN(Cc1ccccc1)C(=O)C1CCN(C(=O)c2cc3ccccc3n2Cc2ccc(Cl)cc2)CC1,16.9,–,–,87,–
CN(Cc1ccccc1)C(=O)C1CCN(C(=O)c2cc3ccccc3n2Cc2ccc([N+](=O)[O-])cc2)CC1,61.3,> 100,–,–,–
CN(Cc1ccccc1)C(=O)C1CCN(C(=O)c2cc3ccccc3n2Cc2ccc(C#N)cc2)CC1,95.9,> 100,–,–,–
COc1ccc(Cn2c(C(=O)N3CCC(C(=O)N(C)Cc4ccccc4)CC3)cc3ccccc32)cc1,16.5,–,–,99.2,–
CC(=O)n1c(C(=O)N2CCC(C(=O)N(C)Cc3ccccc3)CC2)cc2ccccc21,> 50,> 50,–,–,–
COCCn1c(C(=O)N2CCC(C(=O)N(C)Cc3ccccc3)CC2)cc2ccccc21,> 50,> 50,–,–,–
CC(C)Cn1c(C(=O)N2CCC(C(=O)N(C)Cc3ccccc3)CC2)cc2ccccc21,27.9,–,–,58.2,–
CN(Cc1ccccc1)C(=O)C1CCN(C(=O)c2cc3ccccc3n2Cc2ccccc2)CC1,17,–,–,64.8,–

SMILES,IC50 [1] [µM],CC50 ([2]; BE(2)-C cells) [µM],"inhibition at 4 h, 30 µM [4] [%]",CC50 ([2]; be(2)-c) [µM],also measured
CN(Cc1ccccc1)C(=O)C1CCN(C(=O)c2cc3ccccc3n2Cc2ccncc2)CC1,24.2,–,–,80.3,–
CN(Cc1ccccc1)C(=O)C1CCN(C(=O)c2cc3ccccc3n2Cc2ccc(C(F)(F)F)cc2)CC1,35.1,–,–,90.3,–
O=C(NCCc1ccncc1)C1CCN(C(=O)c2nccn2Cc2ccc(Cl)cc2)CC1,> 50,> 50,0.13,–,solubility kinetic ([3]; read-out: Kinetic_solubility): > 500 µM
O=C(NCCc1ccncc1)C1CCN(C(=O)c2nc3ccccc3n2Cc2ccc(Cl)cc2)CC1,4.1,–,6.9,74.6,"viability at 24 h, 25 µM [5]: 69.7%; t1/2 [6]: 43 min; Activity [7]: 16.4 ×10⁶ PFU/ml; Kinetic_solubility [3]: 63 µM"
O=C(NCc1ccccc1)C1CCN(C(=O)c2cc3ccccc3n2Cc2ccc(Cl)cc2)CC1,15.6,–,–,–,–
C[C@@H](NC(=O)C1CCN(C(=O)c2cc3ccccc3n2Cc2ccc(Cl)cc2)CC1)c1ccncc1,0.6,–,35.9,92.3,"viability at 24 h, 25 µM [5]: 65.5%; t1/2 [6]: 23.4 min; Activity [7]: 6.4 ×10⁶ PFU/ml"
CN1CCN(C(=O)C2CCN(C(=O)c3cc4ccccc4n3Cc3ccc(Cl)cc3)CC2)CC1,31.4,–,–,75.6,–
CN1CCC(CNC(=O)C2CCN(C(=O)c3cc4ccccc4n3Cc3ccc(Cl)cc3)CC2)CC1,> 50,> 50,–,–,–
Cn1ccc(CNC(=O)C2CCN(C(=O)c3cc4ccccc4n3Cc3ccc(Cl)cc3)CC2)n1,76.9,> 100,–,–,–
Cn1cnc(CNC(=O)C2CCN(C(=O)c3cc4ccccc4n3Cc3ccc(Cl)cc3)CC2)c1,> 50,> 50,–,–,–
O=C(NCCc1cccnc1)C1CCN(C(=O)c2cc3ccccc3n2Cc2ccc(Cl)cc2)CC1,5.3,–,30.1,39.4,–
O=C(NCCc1ccccn1)C1CCN(C(=O)c2cc3ccccc3n2Cc2ccc(Cl)cc2)CC1,22.4,–,21.9,86.2,–
O=C(NCCCc1ccncc1)C1CCN(C(=O)c2cc3ccccc3n2Cc2ccc(Cl)cc2)CC1,31.9,–,35.2,71.5,Kinetic_solubility [3]: 16 µM
CC(CNC(=O)C1CCN(C(=O)c2cc3ccccc3n2Cc2ccc(Cl)cc2)CC1)c1ccncc1 (stereo unspecified),1.7,–,25.4,98.2,"viability at 24 h, 25 µM [5]: 74%; Activity [7]: 13.3 ×10⁶ PFU/ml"
CC(C)(Cc1ccncc1)NC(=O)C1CCN(C(=O)c2cc3ccccc3n2Cc2ccc(Cl)cc2)CC1,19.3,43.6,–,–,–
CN(CCc1ccncc1)C(=O)C1CCN(C(=O)c2cc3ccccc3n2Cc2ccc(Cl)cc2)CC1,1.6,–,72,47.9,–
O=C(NCC1COc2cnccc21)C1CCN(C(=O)c2cc3ccccc3n2Cc2ccc(Cl)cc2)CC1 (stereo unspecified),3.6,–,47,75.8,–
O=C(NCCn1ccnc1)C1CCN(C(=O)c2cc3ccccc3n2Cc2ccc(Cl)cc2)CC1,4.9,–,15.1,99.6,"viability at 24 h, 25 µM [5]: 70.3%; t1/2 [6]: 14.3 min; Activity [7]: 15.8 ×10⁶ PFU/ml; Kinetic_solubility [3]: 31 µM"
COc1cccc(CCNC(=O)C2CCN(C(=O)c3cc4ccccc4n3Cc3ccc(Cl)cc3)CC2)c1,11.1,> 100,–,–,–
O=C(NCCc1ccc(F)cc1)C1CCN(C(=O)c2cc3ccccc3n2Cc2ccc(Cl)cc2)CC1,21.4,–,–,18.6,–
COc1ccc(CCNC(=O)C2CCN(C(=O)c3cc4ccccc4n3Cc3ccc(Cl)cc3)CC2)cc1,15.5,–,–,11.3,–
O=C(NCCc1ccc(Cl)cc1)C1CCN(C(=O)c2cc3ccccc3n2Cc2ccc(Cl)cc2)CC1,8.1,–,–,40.4,–

# Source: ChEMBL document CHEMBL3085701, “Optimization of novel indole-2-carboxamide inhibitors of neurotropic alphavirus replication” (J Med Chem, 2013)
